# Bioassay records (PubChem BioAssay)
# Sampled rows, rich in hits. Any-hit rate of the full collection: about 1.2%.
# Runt-SMMHC FRET: blocks binding of human RUNX1 Runt domain to CBFb-SMMHC. inhibition, % at 20 µM. Cerulean-Runt/Venus-CBFb-SMMHC FRET ratio 530/480, 1 h. hit rate 0.74% among 220,000. AID 1434. Q01196+Q13951;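 active means mean inhibition across duplicate retests at 20 µM reaching about 50%, limit read from the data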;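 further: 0% = DMSO wells and 100% = wells with excess untagged CBFb-SMMHC; inhibitors lower the FRET ratio by blocking Runt binding to CBFb-SMMHC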
# Target sequence (Q01196 whole entry, looked up, the tested form may be a part): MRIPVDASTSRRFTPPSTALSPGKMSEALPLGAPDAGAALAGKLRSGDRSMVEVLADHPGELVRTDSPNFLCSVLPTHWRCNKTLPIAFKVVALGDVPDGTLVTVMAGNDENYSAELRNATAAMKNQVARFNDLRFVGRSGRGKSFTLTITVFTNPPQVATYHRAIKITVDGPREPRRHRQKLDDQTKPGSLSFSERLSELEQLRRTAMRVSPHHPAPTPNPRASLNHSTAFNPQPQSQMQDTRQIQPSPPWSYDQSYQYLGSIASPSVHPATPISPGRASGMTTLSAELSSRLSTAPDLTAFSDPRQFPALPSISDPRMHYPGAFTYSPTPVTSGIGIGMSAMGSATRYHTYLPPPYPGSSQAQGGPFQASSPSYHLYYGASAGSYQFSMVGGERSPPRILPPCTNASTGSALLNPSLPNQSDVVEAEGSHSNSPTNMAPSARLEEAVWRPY
# Target sequence (Q13951 whole entry, looked up, the tested form may be a part): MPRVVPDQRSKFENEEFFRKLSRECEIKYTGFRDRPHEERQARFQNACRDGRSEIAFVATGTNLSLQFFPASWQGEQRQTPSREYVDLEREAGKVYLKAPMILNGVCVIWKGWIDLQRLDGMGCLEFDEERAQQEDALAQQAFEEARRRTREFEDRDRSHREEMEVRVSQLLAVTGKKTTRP
# RanGTP-Imp inh: inhibitors of RanGTP-importin-beta interaction, primary screen, biochemical, FRET, CFP-Ran, YFP-importin-beta, homogeneous; cell-free CFP-Ran/YFP-importin-beta FRET ratio; AID 2216; hit rate 1.1% among 300,000; inhibition, % (no concentration beside the values);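 active means more than half of the replicate wells show a fall in the fluorescence ratio signal beyond about 16%, limit read from the data, passing the limit was not always enough; inconclusive means exactly half of the replicate wells pass the set limit; inactive means fewer than half of replicates pass the limit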;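 further: 0% = DMSO wells and 100% = Ran loaded with GDP instead of GTP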
# Runt-CBFb FRET: inhibitors of human RUNX1 Runt domain binding to CBFb | Q01196+Q13951 | Cerulean-Runt/Venus-CBFb FRET ratio 530/480, 1 h | inhibition, % at 20 µM | hit rate 0.46% among 220,000;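 active means inhibition over about 50% at 20 µM in the single-dose screen, limit read from the data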;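 further: 0% = DMSO wells and 100% = excess unlabeled CBFb competitor control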
#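 Buffer or medium: Tris pH 7.5 buffer with BSA. Assay system: Cerulean-labeled Runt domain protein. Amount: each fluorescent fusion protein 100 nM. Read-out basis: loss of energy transfer signal. Incubation: 1 h compound exposure, room temperature. Probe or stimulus: Venus-CBFb binding partner, 100 nM. Detection: FRET, excitation 422 nm, emission at 530 and 480 nm.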
# CaV13 FRET inh: Primary screen for inhibitors of IQ motif and Ca2+-dependent inactivation inhibitor domain binding in CACNA1D, Förster resonance energy transfer in living cells, …; HEK cells, CFP/YFP FRET ICDI-IQ, plate reader, 10 min; percent FRET-ratio fall versus neutral wells; inhibition, % at 12.3 µM; hit rate 0.098% among 340,000; AID 743397;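 active means mean replicate inhibition of at least 30% and at least 1% of replicates passing that level; inconclusive means only one of the two criteria is met; inactive means neither criterion is met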;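 further: 0% = median of the neutral control wells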
# * hit, by the source's call; ? = inconclusive; . = no result shown; + = active, no number.
SMILES,Runt-SMMHC FRET,RanGTP-Imp inh,Runt-CBFb FRET,CaV13 FRET inh
Cc1nn(Cc2ccccc2)c(Cl)c1C(=O)OCC(=O)NCC1CCCO1 (stereo not given),-1,3,1,-6
Cc1cccn2c(NCC3CCCO3)c(C(C)C)nc12 (stereo not given),-2,-2,-4,-4
CCn1c(O)c(/C=N/NC(=O)c2ccccc2)c(=O)n(CC)c1=S,70*,11,36,4
CN1CCN(c2c(C#N)c(C(F)(F)F)nn2C)CC1,-4,?,81*,-2
CC(C)C(NC(=O)C(C(C)C)N(C)C)C(=O)N(C)C(C(=O)N1CCCC1C(=O)N1CCCC1C(=O)NCc1ccccc1)C(C)C (stereo not given),.,.,.,-6
Nc1c(C(=O)OCc2ccccc2)c2nc3ccccc3nc2n1Cc1cccs1,18,0,4,-5
CCC(C)n1c(O)c(/C=N/NC(=O)c2ccncc2)c(=O)[nH]c1=S (stereo not given),77*,-2,44,-4
O=c1ccc2cc(O[C@@H]3O[C@@H](CO)[C@H](O)[C@@H](O)[C@@H]3O)c(O)cc2o1,.,102*,.,13
Cn1c(=O)c2c(nc(N/N=C/c3c(O)n(-c4ccccc4)c(=S)[nH]c3=O)n2C)n(C)c1=O,-2,2,-3,-3
CCC(C)NC(=O)c1c(N)n(CCCOC)c2nc3ccccc3nc12 (stereo not given),20,112*,-10,-1
CCC(C)NC(=O)c1c(N)n(Cc2ccc3c(c2)OCO3)c2nc3ccccc3nc12 (stereo not given),26,60*,5,-4
O=C1C=C2c3ccccc3CC(C(=O)O)C2CC1 (stereo not given),.,.,.,-9
CCOC(=O)Cc1csc(NC(=O)c2c(O)c3ccccc3n(CCC(C)C)c2=O)n1,-6,-2,0,-17
C=CCNC(=O)c1c(N)n(Cc2ccco2)c2nc3ccccc3nc12,42,77*,76*,-2
O=C1c2ccccc2-n2nnnc2C2c3ccccc3-n3nncc3CN12 (stereo not given),.,.,.,-6
CCCCn1c(O)c(/C=N/NC(=O)c2ccncc2)c(=O)[nH]c1=O,5,1,3,-5
Cn1cnc([N+](=O)[O-])c1Sc1ccc([N+](=O)[O-])cc1,-2,?,7,4
NCCc1ccc(OCc2ccccc2)c(OCc2ccccc2)c1,.,.,.,-6
Cc1ccc(S(=O)(=O)NC(CC(=O)N2CCC3(CC2)OCCO3)c2ccco2)cc1 (stereo not given),1,21*,0,-3
CN(C)C(=O)Oc1ccc(OC(=O)N(C)C)cc1,0,?,-2,.
CC(C)CCNC(=O)c1c(N)n(CC2CCCO2)c2nc3ccccc3nc12 (stereo not given),20,93*,2,-5
COc1cc(OC)c(C=O)c(OC(=O)N(C)C)c1,-2,0,-3,-4
CCCCNS(=O)(=O)c1ccc(OCC(=O)N2CCN(Cc3ccc4c(c3)OCO4)CC2)cc1,.,0,.,.
c1ccc(CCN2CCC3CCNC3C2)cc1 (stereo not given),.,.,.,-10
O=C1NC(=O)C2=Cc3ccc(O)cc3OC2(O)N1 (stereo not given),90*,.,3,.
SMILES,Runt-SMMHC FRET,RanGTP-Imp inh,Runt-CBFb FRET,CaV13 FRET inh
Cc1ccc2c(c1)c(=O)c1c3n2CCN(CC2CO2)C3CC1 (stereo not given),11,29*,4,-5
CCC(C)NC(=O)c1c(N)n(CC2CCCO2)c2nc3ccccc3nc12 (stereo not given),100*,5,12,1
CN(C)C(=O)Oc1ccc2nnc3ccnn3c2c1,.,72*,.,-3
CCNCC1(c2ccc(OC)c(OC)c2)CCCC1,24,60*,12,-5
CC12CC(c3ccccc3O1)C(C(=O)OCc1ccccc1)C(=O)N2 (stereo not given),2,4,-1,99*
C=CCn1c(O)c(/C=C2/C=c3ccccc3=N2)c(=O)[nH]c1=S,.,-1,.,-3
N#C[C@H](O[C@@H]1O[C@H](CO[C@@H]2O[C@H](CO)[C@@H](O)[C@H](O)[C@H]2O)[C@@H](O)[C@H](O)[C@H]1O)c1ccccc1,.,.,.,-10
CC(=O)C1C(=O)NC23CCCCC2C1c1ccccc1O3 (stereo not given),-1,?,-2,-5
COc1ccc2c3c([nH]c2c1)C(C)NCC3 (stereo not given),85*,?,21,.
CC(C)c1ccc(-n2c(O)c(/C=N/NC(=O)c3ccccc3O)c(=O)[nH]c2=S)cc1,59*,3,21,-16
CC1CC(NC(=O)C2C3CCC(O3)C2C(=O)O)CC(C)(C)C1 (stereo not given),1,1,-1,-5
CCn1c(O)c(/C=N/NC(=O)c2ccncc2)c(=O)[nH]c1=S,82*,5,28,-1
CC(C)(C)OC(=O)c1c(N)n(Cc2ccco2)c2nc3ccccc3nc12,59*,32*,71*,-3
C[C@]12CCC3C(CC[C@H]4C[C@H](O)CC[C@]34C)C1C[C@@H](CCCCl)[C@@H]2O (stereo not given in full),.,.,.,-5
O=c1[nH]c(=O)n(Cc2ccccc2)c(O)c1/C=C1\C=Nc2ccccc21,93*,0,39,-2
COCCCn1c(N)c(C(=O)Nc2sc3c(c2C(=O)OC)CCCC3)c2nc3ccccc3nc21,8,12,93*,.
O=C(O)Cn1cc(C(=O)c2ccccc2F)c2ccccc21,.,-3,.,-20
Cc1ccc(N2C(=O)NC(=O)/C(=C/C=C/c3ccco3)C2=O)cc1,-22,-4,10,-5
O=C1NC(=O)N(c2ccccc2)C(=O)/C1=C\C=C\c1ccccc1,55*,0,37,-6
COCCNC(=O)c1c(N)n(Cc2ccco2)c2nc3ccccc3nc12,42,90*,58*,-4
CCCCOCCCn1c(N)c(C(=O)OC(C)COC)c2nc3ccccc3nc21 (stereo not given),128*,5,41,-4
O=C(Nc1ccccc1)c1c(O)c2c(n(Cc3ccco3)c1=O)CCCC2,2,?,3,-4
Nc1ccc2ccc3cccc[n+]3c2c1,.,-337,.,+
O=C(N/N=C/c1c(O)n(Cc2ccc(F)cc2)c(=S)[nH]c1=O)c1ccncc1,84*,10,69*,3
CC(=O)N(C)CC#CCN1CCC(O)CC1,.,-1,.,-4
CC(=O)O[C@H]1CCC2C3CCC4=CC(=O)CCC4=C3C=C[C@@]21C (stereo not given in full),.,32*,.,-4
CC(=O)O[C@H]1CCC2C3CC[C@H]4[C@@H](O)[C@H](O)CC[C@]4(C)C3CC[C@@]21C (stereo not given in full),.,.,.,-6
CC(C)C[C@@H]1COc2cccc(N3CCN(C)CC3)c2S(=O)(=O)N1,.,.,.,-7
